For one assay, the system named is Listeria monocytogenes. Kind of assay: Antibacterial activity against Listeria monocytogenes NCTC 7973 after 24 hrs by INT dye based microdilution assay. The format is functional. Particulars: NCTC 7973, 24 h. In outline:
(§1)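 Broth microdilution in tryptic soy broth: overnight bacterial culture adjusted to 1×10^5 CFU/mL, 1.0×10^4 CFU per well; compounds dissolved in 5% DMSO, tested at 0.001-1.0 mg/ml; 24 h at 37°C. Streptomycin and ampicillin as positive controls, 5% DMSO as negative control; duplicate, repeated three times.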

The next assay concerns Aspergillus fumigatus. Kind of assay: Antifungal activity against Aspergillus fumigatus isolate 1022 after 72 hrs by serial dilution assay. The format is functional. Particulars: isolate 1022, 72 h. In a few lines:
(§2)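 Modified microdilution: fungal spores washed off malt agar with sterile 0.85% saline plus 0.1% Tween 80, adjusted to about 1.0×10^5 per 100 µL well. Compounds in 5% DMSO (0.001-1.0 mg/ml) in malt broth; 72 h at 28°C on rotary shaker (160 rpm). MIC is lowest concentration without visible growth under binocular microscope. Bifonazole and ketoconazole controls (1-3500 µg/mL); three independent experiments in duplicate.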

Assay [1] concerns Escherichia coli. The assay can be described thus: Antibacterial activity against Escherichia coli ATCC 35210 after 24 hrs by INT dye based microdilution assay. The format is functional. Particulars: ATCC 35210, 24 h. In outline: as §1
The test system of another assay is Enterobacter cloacae. Kind of assay: Antibacterial activity against Enterobacter cloacae after 24 hrs by INT dye based microdilution assay. The format is functional. In outline:
as §1

The next assay has as its system Micrococcus flavus. The assay can be described thus: Antibacterial activity against Micrococcus flavus ATCC 10240 after 24 hrs by INT dye based microdilution assay. Particulars: ATCC 10240, 24 h. The format is functional. In outline: as §1
A further assay has as its system Aspergillus versicolor. The assay can be described thus: Antifungal activity against Aspergillus versicolor ATCC 11730 after 72 hrs by serial dilution assay. The format is functional. Particulars: ATCC 11730, 72 h. In a few lines: as §2
Another assay relates to Bacillus cereus. The assay can be described thus: Antibacterial activity against Bacillus cereus after 24 hrs by INT dye based microdilution assay. The format is functional. In a few lines: as §1
For another assay, the system named is Trichoderma viride. Kind of assay: Antifungal activity against Trichoderma viride IAM 5061 after 72 hrs by serial dilution assay. As to conditions: IAM 5061, 72 h. The format is functional. In a few lines:
as §2

The subject of a further assay is Penicillium ochrochloron. Kind of assay: Antifungal activity against Penicillium ochrochloron ATCC 9112 after 72 hrs by serial dilution assay. Particulars: ATCC 9112, 72 h. The format is functional. In a few lines:
as §2

A further assay has as its system Talaromyces funiculosus. Kind of assay: Antifungal activity against Penicillium funiculosum ATCC 36839 after 72 hrs by serial dilution assay. The format is functional. Particulars: ATCC 36839, 72 h. In outline:
as §2

A further assay relates to Aspergillus ochraceus. The assay can be described thus: Antifungal activity against Aspergillus ochraceus ATCC 12066 after 72 hrs by serial dilution assay. As to conditions: ATCC 12066, 72 h. The format is functional. In a few lines:
as §2

Assay [2] deals with Pseudomonas aeruginosa. The assay can be described thus: Antibacterial activity against Pseudomonas aeruginosa ATCC 27853 after 24 hrs by INT dye based microdilution assay. The format is functional. Particulars: ATCC 27853, 24 h. In a few lines: as §1
Another assay has as its system Salmonella typhimurium. Kind of assay: Antibacterial activity against Salmonella typhimurium ATCC 13311 after 24 hrs by INT dye based microdilution assay. Particulars: Salmonella enterica, ATCC 13311, 24 h. The format is functional, Salmonella enterica subsp. enterica serovar Typhimurium. In outline: as §1
The test system of another assay is Candida albicans. The assay can be described thus: Antifungal activity against Candida albicans after 72 hrs by serial dilution assay. The format is functional. In outline: as §2
The test system of assay [3] is Staphylococcus aureus. The assay can be described thus: Antibacterial activity against Staphylococcus aureus ATCC 6538 after 24 hrs by INT dye based microdilution assay. The format is functional. Particulars: ATCC 6538, 24 h. In outline: as §1
Another assay has as its system Aspergillus niger. The assay can be described thus: Antifungal activity against Aspergillus niger ATCC 6275 after 72 hrs by serial dilution assay. The format is functional. As to conditions: ATCC 6275, 72 h. In a few lines:
as §2

A further assay relates to Penicillium verrucosum. The assay can be described thus: Antifungal activity against Penicillium cyclopium var verucosum after 72 hrs by serial dilution assay. The format is functional. In a few lines: as §2
In assay [4] the test system is Pseudomonas aeruginosa. The assay can be described thus: Antibacterial activity against drug-resistant Pseudomonas aeruginosa after 24 hrs by INT dye based microdilution assay. The format is functional. In outline:
(§3)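 Broth microdilution in tryptic soy broth. Overnight culture adjusted to 1×10^5 CFU/mL, giving 1.0×10^4 CFU per well. Compounds dissolved in 5% DMSO and tested at 0.001-1.0 mg/ml. Plates incubated 24 h at 37°C. INT (0.2 mg/mL) then added, with 30 min at 37°C. Duplicate, repeated three times.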

In assay [5] the test system is Escherichia coli. The assay can be described thus: Antibacterial activity against drug-resistant Escherichia coli after 24 hrs by INT dye based microdilution assay. The format is functional. In outline: as §3
Assay [6] deals with Staphylococcus aureus. The assay can be described thus: Antibacterial activity against methicillin-resistant Staphylococcus aureus after 24 hrs by INT dye based microdilution assay. The format is functional. In a few lines:
as §3

Structures are written as SMILES. In brackets after ≈: the same amount, converted by molar mass.

For the compound `COc1cc(/C=C2/S/C(=N/c3nnc(C45CC6CC(CC(C6)C4)C5)s3)NC2=O)ccc1O`, the MIC is 134 µM (≈ 62.8 µg/mL) with Listeria monocytogenes; 133 µM (≈ 62.3 µg/mL) against Aspergillus fumigatus; 0.134 µM (≈ 0.0628 µg/mL) with Escherichia coli [1]; 32 µM (≈ 15 µg/mL) in the assay with Enterobacter cloacae; 134 µM (≈ 62.8 µg/mL) against Micrococcus flavus; 33 µM (≈ 15.5 µg/mL) against Aspergillus versicolor. Besides, the minimal inhibitory concentration (MIC) with Bacillus cereus was determined as 32 µM (≈ 15 µg/mL); in the assay on Trichoderma viride, 17 µM (≈ 7.97 µg/mL); with Penicillium ochrochloron, 66 µM (≈ 30.9 µg/mL); against Talaromyces funiculosus, 66 µM (≈ 30.9 µg/mL); against Aspergillus ochraceus, 17 µM (≈ 7.97 µg/mL); against Pseudomonas aeruginosa [2], 32 µM (≈ 15 µg/mL). In addition, the MIC in the assay with Salmonella typhimurium is 32 µM (≈ 15 µg/mL); in the assay with Candida albicans it was 133 µM (≈ 62.3 µg/mL); with Staphylococcus aureus [3], 0.032 µM (≈ 0.015 µg/mL); against Aspergillus niger it was 66 µM (≈ 30.9 µg/mL).
Take `O=C1N/C(=N\c2nnc(C34CC5CC(CC(C5)C3)C4)s2)S/C1=C/c1cccc(Cl)c1`: the MIC is 137 µM (≈ 62.6 µg/mL) in the assay with Listeria monocytogenes; 137 µM (≈ 62.6 µg/mL) with Aspergillus fumigatus; 0.066 µM (≈ 0.0302 µg/mL) in the assay on Escherichia coli [1]; 137 µM (≈ 62.6 µg/mL) against Enterobacter cloacae; 66 µM (≈ 30.2 µg/mL) in the assay on Micrococcus flavus; 68 µM (≈ 31.1 µg/mL) against Aspergillus versicolor. The MIC in the assay on Bacillus cereus is 66 µM (≈ 30.2 µg/mL); against Trichoderma viride, 68 µM (≈ 31.1 µg/mL); in the assay with Penicillium ochrochloron, 68 µM (≈ 31.1 µg/mL); with Talaromyces funiculosus it was 137 µM (≈ 62.6 µg/mL); in the assay on Aspergillus ochraceus, 68 µM (≈ 31.1 µg/mL); in the assay with Pseudomonas aeruginosa [2], 66 µM (≈ 30.2 µg/mL). In addition, the minimum inhibitory concentration (MIC) with Salmonella typhimurium is 66 µM (≈ 30.2 µg/mL); against Candida albicans it was 274 µM (≈ 125 µg/mL); with Staphylococcus aureus [3], 0.088 µM (≈ 0.0402 µg/mL); in the assay with Aspergillus niger, 137 µM (≈ 62.6 µg/mL).
On to `O=C1N/C(=N\c2nnc(C34CC5CC(CC(C5)C3)C4)s2)S/C1=C/c1ccc(Cl)cc1`, for which the MIC with Listeria monocytogenes amounted to 274 µM (≈ 125 µg/mL); with Aspergillus fumigatus, 137 µM (≈ 62.6 µg/mL); in the assay on Escherichia coli [1], 0.274 µM (≈ 0.125 µg/mL); in the assay on Enterobacter cloacae, 137 µM (≈ 62.6 µg/mL); in the assay with Micrococcus flavus, 328 µM (≈ 150 µg/mL); in the assay on Aspergillus versicolor, 68 µM (≈ 31.1 µg/mL). Besides, the minimal inhibitory concentration (MIC) was 137 µM (≈ 62.6 µg/mL) against Bacillus cereus; 68 µM (≈ 31.1 µg/mL) in the assay on Trichoderma viride; 137 µM (≈ 62.6 µg/mL) in the assay with Penicillium ochrochloron; 137 µM (≈ 62.6 µg/mL) with Talaromyces funiculosus; 68 µM (≈ 31.1 µg/mL) in the assay with Aspergillus ochraceus; 33 µM (≈ 15.1 µg/mL) in the assay with Pseudomonas aeruginosa [2]. For the same compound, the MIC in the assay on Salmonella typhimurium turned out to be 33 µM (≈ 15.1 µg/mL); against Candida albicans it was 274 µM (≈ 125 µg/mL); against Staphylococcus aureus [3] it was 0.137 µM (≈ 0.0626 µg/mL); with Aspergillus niger it was 137 µM (≈ 62.6 µg/mL).
On to `O=C1N/C(=N\c2nnc(C34CC5CC(CC(C5)C3)C4)s2)S/C1=C/c1ccc(F)cc1`, for which the minimum inhibitory concentration (MIC) worked out at 0.182 µM (≈ 0.0801 µg/mL) in the assay with Penicillium verrucosum; 295 µM (≈ 130 µg/mL) in the assay on Pseudomonas aeruginosa [4]; 295 µM (≈ 130 µg/mL) in the assay with Listeria monocytogenes; 90.9 µM (≈ 40 µg/mL) in the assay on Aspergillus fumigatus; 0.295 µM (≈ 0.13 µg/mL) in the assay with Escherichia coli [1]; 148 µM (≈ 65 µg/mL) with Enterobacter cloacae. The minimum inhibitory concentration (MIC) in the assay with Micrococcus flavus amounted to 295 µM (≈ 130 µg/mL); in the assay with Aspergillus versicolor it was 90.9 µM (≈ 40 µg/mL); with Bacillus cereus it was 295 µM (≈ 130 µg/mL); in the assay with Trichoderma viride it was 182 µM (≈ 80.2 µg/mL); in the assay on Penicillium ochrochloron it was 90.9 µM (≈ 40 µg/mL); in the assay on Talaromyces funiculosus it was 90.9 µM (≈ 40 µg/mL). Also, the minimum inhibitory concentration (MIC) in the assay with Aspergillus ochraceus came to 90.9 µM (≈ 40 µg/mL); with Escherichia coli [5], 0.295 µM (≈ 0.13 µg/mL); against Pseudomonas aeruginosa [2], 295 µM (≈ 130 µg/mL); with Salmonella typhimurium, 295 µM (≈ 130 µg/mL); against Staphylococcus aureus [3], 0.147 µM (≈ 0.065 µg/mL); against Staphylococcus aureus [6] it was 0.295 µM (≈ 0.13 µg/mL). This compound had an MIC with Aspergillus niger of 182 µM (≈ 80.2 µg/mL).
On to `CC(=O)N1CCN(c2ccc(OCC3COC(Cn4ccnc4)(c4ccc(Cl)cc4Cl)O3)cc2)CC1` (stereo unspecified) [KETOCONAZOLE], for which the MIC was 0.376 µM (≈ 0.2 µg/mL) against Penicillium verrucosum; 380 µM (≈ 202 µg/mL) in the assay with Aspergillus fumigatus; 2850 µM (≈ 1510 µg/mL) in the assay with Aspergillus versicolor; 4750 µM (≈ 2520 µg/mL) with Trichoderma viride; 3800 µM (≈ 2020 µg/mL) against Penicillium ochrochloron; 380 µM (≈ 202 µg/mL) in the assay on Talaromyces funiculosus. Also, the MIC in the assay with Aspergillus ochraceus came out at 380 µM (≈ 202 µg/mL); against Candida albicans, 376 µM (≈ 200 µg/mL); with Aspergillus niger it was 380 µM (≈ 202 µg/mL).

The values are drawn from ChEMBL document CHEMBL4229530, “5-Adamantan thiadiazole-based thiazolidinones as antimicrobial agents. Design, synthesis, molecular docking and evaluation” (2018).
